Screens: PubChem BioAssay, several laboratories
Rad51 HR inh = blocks human Rad51 in homologous recombination; hRad51 DNA strand exchange, fluorescence dequenching; inhibition, % at 10 µM; 0.085% of 200,000 active;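 active = inhibition above 40% at the single screening dose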;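 also: 0% = DMSO control wells and 100% = blanks with heterologous ssDNA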
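System: hRad51 filaments on single-stranded DNA; reagent: Fluorescein- and BHQ1-tagged 47-mer duplex; compound dosing: one concentration, 10 µM final; timing: filaments 15 min 37 °C, then compound 30 min; measured by: fluorescein emission 520 nm, excitation 485 nm; benchmarks: per-plate controls and blanks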
CHOP inhibitor = CHOP inhibition in unfolded protein response | CHO-K1 CHOP-promoter luciferase, tunicamycin-induced, 15-18 h | inhibition, % at 10 µM | 3.8% of 220,000 active | AID 2732;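 active = compounds that reduced the stress-induced luciferase reporter signal by more than about 70% of percent inhibition, limit read from the data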;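 also: 0% = tunicamycin plus vehicle and 100% = wells without tunicamycin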
Wee1 stabilizer = human Wee1 degradation inhibition, primary screen | reporter increase, % at 5 µM | 1.2% of 220,000 active | HeLa Luc-Wee1K328M stability, luciferase luminescence; 100% = proteasome inhibitor MG132 effect | P30291;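 active = activation above the mean of all tested compounds plus 3 SD, set per screening run, cut at about 8.8% in these data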;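 also: cells exposed to compound for 20 h before luminescence read; 0% = DMSO alone and 100% = MG132 at 30 µM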
Target sequence (P30291 whole entry K328M): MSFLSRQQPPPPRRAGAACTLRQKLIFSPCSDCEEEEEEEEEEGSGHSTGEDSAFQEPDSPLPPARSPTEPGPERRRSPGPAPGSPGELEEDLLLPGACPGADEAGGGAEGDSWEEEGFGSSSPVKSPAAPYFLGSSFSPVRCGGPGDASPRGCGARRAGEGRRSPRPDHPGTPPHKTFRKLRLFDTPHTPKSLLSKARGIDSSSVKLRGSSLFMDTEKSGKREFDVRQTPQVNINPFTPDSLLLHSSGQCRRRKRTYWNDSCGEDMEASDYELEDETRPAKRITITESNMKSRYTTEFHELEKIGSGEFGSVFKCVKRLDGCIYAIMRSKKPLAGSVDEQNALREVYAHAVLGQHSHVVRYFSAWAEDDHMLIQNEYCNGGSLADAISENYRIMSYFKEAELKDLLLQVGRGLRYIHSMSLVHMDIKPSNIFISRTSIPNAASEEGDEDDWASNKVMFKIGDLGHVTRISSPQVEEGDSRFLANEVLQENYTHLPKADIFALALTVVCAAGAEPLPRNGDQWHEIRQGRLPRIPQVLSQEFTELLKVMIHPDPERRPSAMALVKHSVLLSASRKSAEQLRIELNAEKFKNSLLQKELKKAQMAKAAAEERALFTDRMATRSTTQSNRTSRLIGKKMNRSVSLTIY
Arbovirus anti = arbovirus infection inhibition | arbovirus infection cell-based antiviral screen | inhibition, % at 10 µM | 0.37% of 200,000 active | AID 1251; in the data active = inhibition above about 30%
PKD1 inh = blocks activity of human protein kinase D1. PKD1 kinase fluorescence polarization assay. inhibition, % (concentration not given with the values). 0.056% of 200,000 active. AID 797
Lmaj promast = inhibitors of Leishmania major promastigote growth | Leishmania major promastigotes, resazurin fluorescence viability | inhibition, % at 10 µM | 9% of 200,000 active;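 also: promastigotes grown with compound for 44 hours at 28 °C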
The depositor's hits bear a star. A selection: hits, their analogues and other compounds. The true share with any hit is near 12%. Rule as the data show it, unless noted: active = inhibition above about 50%; inactive = the rest.

Results for C[C@]12CCC3c4ccc(OCC(=O)O)cc4CCC3C1CCC2=O (stereo partly drawn) ?
Rad51 HR inh: 22.4; CHOP inhibitor: 1.7; Wee1 stabilizer: -1.4

Results for Cc1ccc2[nH]c3c(N4CCN(Cc5ccccc5)CC4)ncnc3c2c1 ?
Rad51 HR inh: 0.9; CHOP inhibitor: 61.2; Wee1 stabilizer: -0.8; Arbovirus anti: -24.9; PKD1 inh: -7.6; Lmaj promast: 56.9*

How did Cc1ccc(S(=O)(=O)c2c(N)n(NC(=O)c3ccco3)c3nc4ccccc4nc23)cc1 do in these assays?
Rad51 HR inh: 1.5; CHOP inhibitor: -0.6; Wee1 stabilizer: 1.8; Arbovirus anti: 4.4; PKD1 inh: -13.0; Lmaj promast: -7.3

What do the screens show for `CCCn1c(NC(=O)c2ccc(Cl)c(S(=O)(=O)N3CCCC3)c2)nc2ccccc21`?
Rad51 HR inh: 4.9; CHOP inhibitor: 48.9; Wee1 stabilizer: -0.2; Arbovirus anti: -25.2; PKD1 inh: -0.6; Lmaj promast: 71.6*

Results for COC(=O)c1cc(C(=O)Nc2ccc(S(N)(=O)=O)cc2)cc([N+](=O)[O-])c1 ?
CHOP inhibitor: -9.0; Wee1 stabilizer: -0.1; Arbovirus anti: 0.2; PKD1 inh: -4.0; Lmaj promast: 60.5*

How did C/C(=N\NC(=O)c1cc(-c2ccncc2)nc2ccccc12)c1ccc(N2CCOCC2)cc1 do in these assays?
Rad51 HR inh: 6.3; CHOP inhibitor: 65.4; Wee1 stabilizer: 0.2; Arbovirus anti: -4.2; PKD1 inh: -7.0; Lmaj promast: 96.9*

What do the screens show for `CCOc1ccc(NS(=O)(=O)c2ccc3c(c2)CCN3C(=O)CCC(=O)O)cc1`?
Rad51 HR inh: -4.0; CHOP inhibitor: 24.0; Wee1 stabilizer: -2.3; Arbovirus anti: -3.1; PKD1 inh: 6.4; Lmaj promast: -6.2

Results for O=C(NC1CCCCC1)C(c1ccc(F)cc1)N(CCc1ccccc1)C(=O)CN1C(=O)c2ccccc2S1(=O)=O (stereo not drawn) ?
CHOP inhibitor: 52.6; Wee1 stabilizer: -0.7; Arbovirus anti: -3.4; PKD1 inh: -7.0; Lmaj promast: 50.4*

How did NC(=O)C12CCCC(Br)(CCC1)C2 do in these assays?
Rad51 HR inh: 9.2; CHOP inhibitor: 19.3; Wee1 stabilizer: 1.8

How did CCN1CCN(c2cc(C)c3cc(NC(=S)NCc4cccs4)ccc3n2)CC1 do in these assays?
Rad51 HR inh: 17.3; CHOP inhibitor: -21.5; Wee1 stabilizer: -1.6; Arbovirus anti: 13.6; PKD1 inh: -1.5; Lmaj promast: 99.1*

Results for Cc1ccc2nc(-c3ccccc3)c(CN3CCOCC3)n2c1 ?
Rad51 HR inh: 6.3; CHOP inhibitor: -1.4; Wee1 stabilizer: -2.5; Arbovirus anti: 11.2; PKD1 inh: -3.9; Lmaj promast: 48.5

How did NC(=O)CC(NC(=O)Cc1cccc2ccccc12)c1ccc(N2CCN(c3ccc(F)cc3)CC2)c([N+](=O)[O-])c1 (stereo not drawn) do in these assays?
Rad51 HR inh: 0.8; CHOP inhibitor: 94.3*

How did Oc1c(N=NC(=S)Nc2ccccc2F)c2ccccc2n1Cc1ccc(F)cc1 do in these assays?
Rad51 HR inh: -2.9; CHOP inhibitor: -14.2; Wee1 stabilizer: 8.8; Arbovirus anti: -8.5; PKD1 inh: 11.0; Lmaj promast: 90.7*

How did COC(=O)CSc1nnc2n1C(C)(C)Cc1ccccc1-2 do in these assays?
Rad51 HR inh: -4.7; CHOP inhibitor: 19.4; Wee1 stabilizer: -2.7; Arbovirus anti: -6.1; PKD1 inh: 15.5; Lmaj promast: -4.9

How did CC(C)(NO)/C(=N\O)c1ccc(Cl)cc1 do in these assays?
Rad51 HR inh: -2.8; CHOP inhibitor: 28.5; Wee1 stabilizer: 0.2; Arbovirus anti: 1.6; PKD1 inh: -1.0; Lmaj promast: -6.3

Results for CCOc1ccc2nc(NC(=O)C(NS(=O)(=O)c3cccc4nsnc34)C(C)C)sc2c1 (stereo not drawn) ?
Rad51 HR inh: 0.8; CHOP inhibitor: 20.1; Wee1 stabilizer: 2.1; Arbovirus anti: -22.0; PKD1 inh: 8.9; Lmaj promast: 52.2*

Results for COc1ccc(C(=O)/C=C/c2ccccc2F)c(OC(=O)c2ccc([N+](=O)[O-])cc2)c1 ?
Rad51 HR inh: -0.1; CHOP inhibitor: -23.0; Wee1 stabilizer: -0.9; Arbovirus anti: -40.3; PKD1 inh: -0.9; Lmaj promast: 91.2*

What do the screens show for `CN(C)S(=O)(=O)c1ccc(C(=O)N2CCN(S(=O)(=O)c3cccs3)CC2)cc1`?
Rad51 HR inh: 3.9; CHOP inhibitor: 8.4; Wee1 stabilizer: 5.6; Arbovirus anti: -0.8; PKD1 inh: -3.0; Lmaj promast: 74.8*

How did CCOC(=O)C(=O)C1=C(N2CCOCC2)/C(=C\c2ccc(F)cc2)CC1 do in these assays?
Rad51 HR inh: -2.0; CHOP inhibitor: 10.8; Wee1 stabilizer: 0.8; Arbovirus anti: -0.3; PKD1 inh: 5.3; Lmaj promast: 71.5*

What do the screens show for `Fc1ccc(N=c2ssnc2Cl)c(F)c1`?
Rad51 HR inh: -6.8; CHOP inhibitor: 82.4*; Wee1 stabilizer: -1.0; Arbovirus anti: 4.4; PKD1 inh: -1.6; Lmaj promast: -1.5

Results for NN1C(=O)NC(c2ccccc2)(c2ccccc2)C1=O ?
Rad51 HR inh: 7.5; CHOP inhibitor: 0.5; Wee1 stabilizer: -3.3; Arbovirus anti: 17.8; PKD1 inh: 3.1; Lmaj promast: -2.5

Results for Cc1cc(OCC(=O)NC(C)c2ccccc2)ccc1[N+](=O)[O-] (stereo not drawn) ?
Rad51 HR inh: 1.6; CHOP inhibitor: -11.1; Wee1 stabilizer: -0.9; Arbovirus anti: 3.7; PKD1 inh: -7.0; Lmaj promast: -1.1

What do the screens show for `O=S(=O)(c1cccs1)N1CCN(CC(O)COc2cccc(Br)c2)CC1` (stereo not drawn)?
Rad51 HR inh: 6.8; CHOP inhibitor: 7.9; Wee1 stabilizer: -2.0; Arbovirus anti: 17.3; PKD1 inh: -2.8; Lmaj promast: 98.1*

Results for NC(=O)CN1CCN(S(=O)(=O)c2ccc(Br)cc2)CC1 ?
Rad51 HR inh: 8.7; CHOP inhibitor: 25.7; Wee1 stabilizer: 0.9; Arbovirus anti: 3.1; PKD1 inh: -6.2; Lmaj promast: -7.0

What do the screens show for `CCOc1ccc(NC(=O)CC2C(=O)N(c3ccc(OC)cc3)C(=S)N2Cc2ccccn2)cc1` (stereo not drawn)?
Rad51 HR inh: 1.7; CHOP inhibitor: 25.3; Wee1 stabilizer: -2.6; Arbovirus anti: -7.1; PKD1 inh: -4.5; Lmaj promast: 79.9*

How did CCOc1ccccc1-n1c(SCC(=O)Nc2nccs2)nnc1-c1ccoc1C do in these assays?
Rad51 HR inh: 0.7; CHOP inhibitor: 69.1; Wee1 stabilizer: 2.3; Arbovirus anti: -6.7; PKD1 inh: -0.6; Lmaj promast: 73.0*

Results for Cc1nc(CSc2nc3[nH]ncc3c(=O)n2-c2ccccc2)cs1 ?
Rad51 HR inh: 8.4; CHOP inhibitor: -2.1; Wee1 stabilizer: -1.6; Arbovirus anti: 1.8; PKD1 inh: 0.7; Lmaj promast: 19.6

How did COc1ccc(NC(=S)N(CCN(C)C)C(C)c2ccco2)cc1Cl (stereo not drawn) do in these assays?
Rad51 HR inh: 4.7; CHOP inhibitor: 44.6; Wee1 stabilizer: 1.5; Arbovirus anti: 12.0; PKD1 inh: -11.3; Lmaj promast: 67.5*

Results for CCN=C1SC(C(=O)Nc2ccc(Cl)c(Cl)c2)CC(=O)N1CC (stereo not drawn) ?
CHOP inhibitor: 73.6*; Wee1 stabilizer: 1.0; Arbovirus anti: -7.0; PKD1 inh: -0.5; Lmaj promast: -6.9

Results for CCc1noc(C)c1C(=O)Nc1nc(-c2cc(C)ccc2C)c(C)s1 ?
Rad51 HR inh: -1.6; CHOP inhibitor: 29.1; Wee1 stabilizer: 1.9; Arbovirus anti: 1.7; PKD1 inh: -7.7; Lmaj promast: 9.1
